Experimental data gathered from unrelated publications.
Protocols differ between the studies behind these lines.
Target: Dual specificity tyrosine-phosphorylation-regulated kinase 3 (DYRK3, Homo sapiens, UniProt O43781)
Sequence (O43781 1-588, as in one of the studies): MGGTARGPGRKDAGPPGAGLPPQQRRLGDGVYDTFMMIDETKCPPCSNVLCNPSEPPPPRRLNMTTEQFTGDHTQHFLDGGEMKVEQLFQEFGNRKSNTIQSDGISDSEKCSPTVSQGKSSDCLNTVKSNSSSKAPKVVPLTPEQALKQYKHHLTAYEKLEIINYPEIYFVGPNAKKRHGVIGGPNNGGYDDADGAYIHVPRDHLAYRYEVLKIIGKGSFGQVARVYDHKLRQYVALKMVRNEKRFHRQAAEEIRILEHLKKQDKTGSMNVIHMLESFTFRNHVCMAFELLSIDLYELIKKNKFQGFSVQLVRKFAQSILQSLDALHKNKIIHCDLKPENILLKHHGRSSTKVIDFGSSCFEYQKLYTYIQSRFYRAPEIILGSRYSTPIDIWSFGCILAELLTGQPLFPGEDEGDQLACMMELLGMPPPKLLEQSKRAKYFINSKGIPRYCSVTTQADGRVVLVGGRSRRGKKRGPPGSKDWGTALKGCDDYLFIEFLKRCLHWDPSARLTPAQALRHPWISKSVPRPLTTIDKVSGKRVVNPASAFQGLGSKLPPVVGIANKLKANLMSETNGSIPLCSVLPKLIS

`O=C(O)c1ccc2c(c1)nc(Nc1cccc(F)c1)c1ncncc12` has a remaining activity of 9% (enzyme activity, inhibitor, radiometric; 1 µM).
`Cn1cnc(Br)c1C1=CN(c2ncnc3[nH]cnc23)CCS1` has an inhibition of 49.8% (enzyme activity, inhibitor, radiometric; 50 nM).
The remaining activity of `O=C(Nc1cnn(-c2csc(C(=O)NC3COC3)c2)c1)Nc1ccccc1Cl` is reported as 93.3% (enzyme activity, inhibitor; 5 µM).
`Nc1nc(Nc2ccccc2)sc1C(=O)c1c(F)cccc1F` gave a remaining activity of 83% (enzyme activity, inhibitor; 10 µM).
For `O=C1Nc2ccc(Cl)cc2C1=Cc1cc(Cl)c(O)c(Cl)c1`, the remaining signal was 91.8% (cell-free assay; 0.5 µM).
For `COc1cc(-c2cc(-c3ccc(N4CCNCC4)cc3)cnc2C)cc(OC)c1OC`, the inhibition was 1% (enzyme activity, inhibitor; 0.1 µM).
For `O=C(O)c1ccc2c(c1)nc(NCCc1cccc(F)c1)c1ccncc12`, the remaining activity was 7% (enzyme activity, inhibitor, radiometric; 1 µM).
`CC/C(=N\NC(=O)NCc1cccc(O)c1)c1ccc(O)c(C)c1O` has an inhibition of 1.6% (enzyme activity, inhibitor; 0.1 µM).
`Oc1cccc(-c2nc(N3CCOCC3)c3oc4ncccc4c3n2)c1` has a remaining activity of 64% (enzyme activity, inhibitor; 10 µM).
With `O=C(O)c1ccc2c(c1)nc(Nc1ccc(F)c(Cl)c1)c1ncncc12` the remaining activity was 8% (enzyme activity, inhibitor, radiometric; 1 µM).
`Cn1cncc1C1=CN(c2ncnc3[nH]cnc23)CCS1` gave an inhibition of 90.9% (enzyme activity, inhibitor, radiometric; 2 µM).
With `O=C(O)c1ccc2c(c1)nc(NCc1ccccc1)c1ncncc12` the remaining activity was 31% (enzyme activity, inhibitor, radiometric; 1 µM).
`COc1cc2ncnc(Nc3ccc(Oc4ccccc4)cc3C)c2cc1OC` has an inhibition of 1% (enzyme activity, inhibitor; 1 µM).
